Results gathered from unrelated publications.
Target: Tyrosine-protein kinase ABL2 (ABL2, Homo sapiens, UniProt P42684)

For CC(C)(C)c1nc2c(s1)c1nc(N)ncc1c1ccc(NS(=O)(=O)c3c(F)cccc3F)c(F)c12, the remaining activity was 99% (enzyme activity; inhibitor; radiometric; 1 µM).
Cc1ccc(C(=O)NCc2ccsc2)cc1C#Cc1cn(C(C)C)c2ncnc(N)c12 has an activity vs control of 6% (enzyme activity; inhibitor; 1 µM).
For CC/C(=N\NC(=O)NCc1cccc(O)c1)c1ccc(O)c(C)c1O, the inhibition was -0.2% (enzyme activity; inhibitor; 0.1 µM).
With C[C@H](c1ccc(F)cc1)N(Cc1cccc(C(=O)O)c1)C(=O)c1cnc2ccccc2c1 the remaining binding was 82% (cell-free assay; competition with immobilised ligand; 1 µM).
For COc1cc2ncnc(Nc3ccc(Oc4ccccc4)cc3C)c2cc1OC, the inhibition was 16% (enzyme activity; inhibitor; 1 µM).
COCCOc1nc(-c2ccc(Cl)nc2)nc2c1CN(C(=O)c1ncn3ccccc13)CC2 gave a remaining binding of 100% (cell-free assay; competition with immobilised ligand; 0.1 µM).
With Cc1ccc(C(=O)Nc2ccc(CN3CCN(C)CC3)c(C(F)(F)F)c2)cc1C#Cc1cnc2cccnn12 the remaining activity was 3.2% (enzyme activity; inhibitor; 23.5 nM).
CCCS(=O)(=O)Nc1ccc(F)c(C(=O)c2c[nH]c3ncc(-c4ccc(Cl)cc4)cc23)c1F has an inhibition of less than 20% (enzyme activity; inhibitor; 1 µM).
C=CC(=O)Nc1cc(Nc2nccc(Nc3cc(Cl)c(F)cc3C(C)(C)O)n2)c(OC)cc1N1CC[C@@H](N(C)C)C1 has an inhibition of 18% (enzyme activity; inhibitor; 1 µM).
The remaining activity of COc1cc(Cl)c(C(=O)N[C@@H](CN[C@H]2CC[C@@H](N)CC2)Cc2ccc(C#N)cc2)cc1-c1ccc(CN[C@H](C)c2ccc(C)cc2)o1 is reported as 87% (enzyme activity; inhibitor; 1 µM).
Cc1ccc(Nc2nccc(N(C)c3ccc4c(C)n(C)nc4c3)n2)cc1S(N)(=O)=O has an inhibition of 84% (enzyme activity; inhibitor; 10 µM).
Cc1cc(NC(=O)c2cccc(S(F)(F)(F)(F)F)c2)cc(-n2ccn3nc(-c4cccnc4)cc23)c1 gave a remaining binding of 100% (cell-free assay; competition with immobilised ligand; 1 µM).
O=C1Nc2ccc(Cl)cc2C1=Cc1cc(Cl)c(O)c(Cl)c1 gave a remaining signal of 80.4% (cell-free assay; 0.5 µM).
CC(=O)N1CCC(c2ccc(C(=O)NC3=NCCN3)cc2C(F)(F)F)CC1 has a remaining binding of 100% (cell-free assay; competition with immobilised ligand; 1 µM).
CNC(=O)c1cc(Oc2ccc(NC(=O)Nc3ccc(Cl)c(C(F)(F)F)c3)cc2)ccn1 gave an inhibition of 11% (enzyme activity; inhibitor; 0.3 µM).
With Cc1nc(N2CC[C@@H](O)C2)ncc1-c1cc(C(F)(F)F)cc2[nH]ncc12 the remaining binding was 60% (binding; competition with immobilised ligand; 1 µM).
For Cc1cc(NC(=O)c2cccc3cc(-c4cccc5[nH]nc(N)c45)ccc23)ccc1F, the activity vs control was 122% (enzyme activity; inhibitor; 0.1 µM).
For O=C(Nc1cnn(-c2csc(C(=O)NC3COC3)c2)c1)Nc1c(F)cccc1Cl, the remaining activity was 88.7% (enzyme activity; inhibitor; 5 µM).
The remaining binding of O=C(Nc1ccc(Oc2ccc(F)cc2)cc1)N1CCc2ncccc2[C@H]1c1ccc(F)cc1 is reported as 88% (cell-free assay; competition with immobilised ligand; 1 µM).
Clc1ccc(Nc2nnc(Cc3ccncc3)c3ccccc23)cc1 has a remaining signal of 101% (cell-free assay; 0.5 µM).
For Cc1c(NC(=O)c2cc(C(N)=O)nc3cc(F)ccc23)c(C(F)(F)F)nn1Cc1ccc(C(C)(C)C)cc1, the remaining binding was 87% (cell-free assay; competition with immobilised ligand; 1 µM).
With Nc1ncnc2occ(-c3ccc(NC(=O)Nc4cc(C(F)(F)F)ccc4F)cc3)c12 the remaining signal was 0.65% (cell-free assay; inhibitor; 20 µM).
